Reference: ChEMBL document CHEMBL5653631, “A Potent and Selective ULK1 Inhibitor Suppresses Autophagy and Sensitizes Cancer Cells to Nutrient Stress” (iScience, 2018)
Values belong to the molecule of their own block, whether it stands above or below them.

Tests used:
[1] = molecular target: Serine/threonine-protein kinase MRCK beta (Homo sapiens) (UniProt Q9Y5S2); test: Inhibition of human recombinant MRCKb at 500 nM in presence of ATP by radiometric assay relative to control
[2] = molecular target: T1, Mitogen-activated protein kinase kinase kinase 7 (Homo sapiens) (UniProt O43318); test: Inhibition of human recombinant TAK1 at 500 nM in presence of ATP by radiometric assay relative to control
T1 sequence (whole entry): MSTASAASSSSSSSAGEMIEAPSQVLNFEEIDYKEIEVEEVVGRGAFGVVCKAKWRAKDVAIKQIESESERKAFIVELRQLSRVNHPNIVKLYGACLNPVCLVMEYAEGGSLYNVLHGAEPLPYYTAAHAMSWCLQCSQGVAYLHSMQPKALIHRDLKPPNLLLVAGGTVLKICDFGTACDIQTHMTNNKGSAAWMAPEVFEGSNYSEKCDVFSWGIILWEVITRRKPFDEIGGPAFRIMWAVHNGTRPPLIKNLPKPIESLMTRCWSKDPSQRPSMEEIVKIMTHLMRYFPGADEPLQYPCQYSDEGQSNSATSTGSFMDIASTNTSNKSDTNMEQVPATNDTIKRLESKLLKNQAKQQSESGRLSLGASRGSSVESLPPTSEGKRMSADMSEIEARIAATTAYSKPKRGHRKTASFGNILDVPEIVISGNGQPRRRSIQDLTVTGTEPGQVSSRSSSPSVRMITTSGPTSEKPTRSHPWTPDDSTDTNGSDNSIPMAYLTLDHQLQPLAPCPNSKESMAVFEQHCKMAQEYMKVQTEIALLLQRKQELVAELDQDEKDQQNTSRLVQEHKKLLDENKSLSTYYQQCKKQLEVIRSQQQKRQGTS

[3] = molecular target: T2, Serine/threonine-protein kinase ULK3 (Homo sapiens) (UniProt Q6PHR2); test: Inhibition of human recombinant ULK3 at 15 nM in presence of ATP by radiometric assay relative to control
T2 sequence (whole entry): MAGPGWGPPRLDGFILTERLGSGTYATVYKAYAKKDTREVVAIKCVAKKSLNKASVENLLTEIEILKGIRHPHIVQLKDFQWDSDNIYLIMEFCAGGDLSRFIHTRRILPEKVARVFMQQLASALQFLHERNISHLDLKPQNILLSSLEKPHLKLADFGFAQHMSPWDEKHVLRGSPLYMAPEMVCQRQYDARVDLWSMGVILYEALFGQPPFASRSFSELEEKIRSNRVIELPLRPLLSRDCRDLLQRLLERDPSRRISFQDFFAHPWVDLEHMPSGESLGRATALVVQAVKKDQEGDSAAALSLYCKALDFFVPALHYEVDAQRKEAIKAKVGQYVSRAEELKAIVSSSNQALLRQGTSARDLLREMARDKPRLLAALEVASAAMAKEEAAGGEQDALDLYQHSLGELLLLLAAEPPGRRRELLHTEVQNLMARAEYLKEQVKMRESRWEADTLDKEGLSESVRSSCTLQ

[4] = molecular target: T3, Inhibitor of nuclear factor kappa-B kinase subunit alpha (Homo sapiens) (UniProt O15111); test: Inhibition of human recombinant IKKa at 15 nM related to control ULK1
T3 sequence (whole entry): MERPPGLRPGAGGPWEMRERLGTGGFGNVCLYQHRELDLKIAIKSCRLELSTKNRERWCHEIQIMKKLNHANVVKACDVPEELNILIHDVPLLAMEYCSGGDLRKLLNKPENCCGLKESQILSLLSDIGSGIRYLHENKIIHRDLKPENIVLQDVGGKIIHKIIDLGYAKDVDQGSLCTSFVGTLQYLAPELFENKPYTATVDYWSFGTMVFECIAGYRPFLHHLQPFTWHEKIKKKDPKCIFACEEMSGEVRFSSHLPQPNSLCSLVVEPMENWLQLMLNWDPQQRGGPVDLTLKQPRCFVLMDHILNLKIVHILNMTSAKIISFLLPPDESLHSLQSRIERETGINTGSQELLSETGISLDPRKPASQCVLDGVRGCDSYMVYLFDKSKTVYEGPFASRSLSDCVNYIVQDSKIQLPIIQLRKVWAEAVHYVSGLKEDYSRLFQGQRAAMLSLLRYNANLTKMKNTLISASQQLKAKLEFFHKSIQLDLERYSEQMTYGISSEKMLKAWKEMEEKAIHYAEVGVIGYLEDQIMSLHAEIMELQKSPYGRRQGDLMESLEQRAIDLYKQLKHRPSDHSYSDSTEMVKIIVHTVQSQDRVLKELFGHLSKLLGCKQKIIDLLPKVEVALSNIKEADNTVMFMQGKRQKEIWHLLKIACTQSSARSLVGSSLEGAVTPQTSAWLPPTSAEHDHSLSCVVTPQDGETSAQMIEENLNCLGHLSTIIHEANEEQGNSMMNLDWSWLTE

[5] = molecular target: T4, Serine/threonine-protein kinase BRSK1 (Homo sapiens) (UniProt Q8TDC3); test: Inhibition of human recombinant BRSK1 at 40 nM in presence of ATP by radiometric assay relative to control
T4 sequence (whole entry): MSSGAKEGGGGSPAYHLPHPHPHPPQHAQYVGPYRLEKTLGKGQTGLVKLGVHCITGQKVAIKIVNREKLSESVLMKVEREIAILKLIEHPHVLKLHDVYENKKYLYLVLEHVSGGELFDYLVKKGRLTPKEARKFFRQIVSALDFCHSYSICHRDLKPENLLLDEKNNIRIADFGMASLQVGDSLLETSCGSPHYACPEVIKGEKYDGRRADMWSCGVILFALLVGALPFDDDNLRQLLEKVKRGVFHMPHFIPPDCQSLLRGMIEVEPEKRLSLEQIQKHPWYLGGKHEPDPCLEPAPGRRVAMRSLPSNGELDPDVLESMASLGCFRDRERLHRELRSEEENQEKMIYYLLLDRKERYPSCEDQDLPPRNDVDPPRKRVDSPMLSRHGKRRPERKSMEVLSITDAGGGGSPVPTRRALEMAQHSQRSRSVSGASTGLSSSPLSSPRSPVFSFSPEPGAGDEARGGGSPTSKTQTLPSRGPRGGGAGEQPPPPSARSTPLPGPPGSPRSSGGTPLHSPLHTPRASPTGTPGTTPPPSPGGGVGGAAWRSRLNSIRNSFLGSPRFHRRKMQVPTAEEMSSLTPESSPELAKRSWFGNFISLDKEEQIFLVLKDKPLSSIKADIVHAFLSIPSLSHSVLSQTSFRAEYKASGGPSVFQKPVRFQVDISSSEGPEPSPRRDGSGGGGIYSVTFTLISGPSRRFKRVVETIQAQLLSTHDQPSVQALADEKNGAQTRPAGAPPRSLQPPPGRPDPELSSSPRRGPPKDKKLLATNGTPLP
Outline: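 Recombinant human kinase panel (327 kinases) run as radiometric activity assays, each kinase in duplicate at one compound concentration. Activity remaining expressed relative to vehicle control; percent inhibition taken as 100% minus % activity remaining.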

Serine/threonine-protein kinase MRCK beta (Homo sapiens), sequence (Q9Y5S2 whole entry): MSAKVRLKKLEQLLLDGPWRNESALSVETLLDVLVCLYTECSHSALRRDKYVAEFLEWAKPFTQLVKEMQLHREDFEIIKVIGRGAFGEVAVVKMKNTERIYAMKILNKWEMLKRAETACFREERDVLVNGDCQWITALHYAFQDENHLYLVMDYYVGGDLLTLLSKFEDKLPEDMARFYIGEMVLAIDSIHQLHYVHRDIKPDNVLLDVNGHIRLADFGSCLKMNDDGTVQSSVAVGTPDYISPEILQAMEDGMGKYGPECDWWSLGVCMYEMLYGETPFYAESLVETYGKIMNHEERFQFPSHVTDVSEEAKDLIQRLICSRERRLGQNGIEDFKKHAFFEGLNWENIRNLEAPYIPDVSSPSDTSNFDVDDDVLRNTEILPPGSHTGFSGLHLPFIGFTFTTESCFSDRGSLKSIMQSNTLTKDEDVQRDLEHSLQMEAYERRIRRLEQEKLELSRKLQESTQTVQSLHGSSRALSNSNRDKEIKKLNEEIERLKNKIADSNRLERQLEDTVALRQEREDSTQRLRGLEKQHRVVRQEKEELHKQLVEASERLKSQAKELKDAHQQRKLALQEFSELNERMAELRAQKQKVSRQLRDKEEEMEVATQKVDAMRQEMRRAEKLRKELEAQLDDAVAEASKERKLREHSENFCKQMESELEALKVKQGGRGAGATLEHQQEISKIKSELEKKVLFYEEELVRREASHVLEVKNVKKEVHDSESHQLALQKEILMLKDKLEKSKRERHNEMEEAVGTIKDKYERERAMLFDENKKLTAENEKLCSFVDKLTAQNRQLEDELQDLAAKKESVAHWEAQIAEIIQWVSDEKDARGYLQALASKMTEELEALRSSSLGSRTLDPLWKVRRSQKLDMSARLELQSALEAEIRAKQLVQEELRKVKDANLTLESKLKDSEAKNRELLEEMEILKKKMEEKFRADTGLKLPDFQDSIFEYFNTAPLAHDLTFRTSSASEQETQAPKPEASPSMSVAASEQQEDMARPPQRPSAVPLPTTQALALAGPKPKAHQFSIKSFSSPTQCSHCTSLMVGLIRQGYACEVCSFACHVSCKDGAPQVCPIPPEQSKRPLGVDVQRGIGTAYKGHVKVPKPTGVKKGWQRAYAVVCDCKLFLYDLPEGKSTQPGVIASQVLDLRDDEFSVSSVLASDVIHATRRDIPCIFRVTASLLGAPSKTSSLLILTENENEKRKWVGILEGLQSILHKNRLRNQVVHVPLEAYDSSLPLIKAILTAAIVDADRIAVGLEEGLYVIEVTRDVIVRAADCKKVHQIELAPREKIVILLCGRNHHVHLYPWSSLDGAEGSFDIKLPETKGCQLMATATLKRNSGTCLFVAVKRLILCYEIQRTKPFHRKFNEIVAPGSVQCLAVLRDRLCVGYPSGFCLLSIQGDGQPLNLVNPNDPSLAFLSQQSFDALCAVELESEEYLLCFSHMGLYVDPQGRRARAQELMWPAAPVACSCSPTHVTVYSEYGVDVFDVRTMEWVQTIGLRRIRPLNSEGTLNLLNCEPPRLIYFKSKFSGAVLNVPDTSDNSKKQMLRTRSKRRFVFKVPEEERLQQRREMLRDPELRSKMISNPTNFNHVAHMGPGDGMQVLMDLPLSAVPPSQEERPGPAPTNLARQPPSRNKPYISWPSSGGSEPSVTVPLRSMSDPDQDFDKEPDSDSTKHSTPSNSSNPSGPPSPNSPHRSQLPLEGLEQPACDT

inhibition [1]: 0% | inhibition [2]: 2%
SMILES: CNC(=O)c1ccccc1Oc1nc(Nc2cc(OC)c(OC)c(OC)c2)ncc1Br

inhibition [3]: 40% | fold change (FC) [4]: 0.01
SMILES: CC(C)[C@H](NC(=O)c1cc(-c2cnn3cc(-c4ccc(OCCN5CCCCC5)cc4)cnc23)cs1)C(F)(F)F

inhibition [5]: 2%
SMILES: O=C(N[C@@H](C1CC1)C(F)(F)F)c1cc(-c2cnn3cc(-c4ccc(F)cc4)cnc23)cs1
